The text below walks through data of ChEMBL document CHEMBL1134344, “Crystal structure of human cyclin-dependent kinase 2 in complex with the adenine-derived inhibitor H717” (J Med Chem, 2001).

Experiment [1] addresses Cyclin-dependent kinase 1/cyclin B (Homo sapiens, UniProt P06493). Nature of the experiment: Inhibition of human cyclic dependent kinase 1 (CDK1)/cyclin B. Format: protein-complex assay.
Experiment [2] concerns HCT-15. Nature of the experiment: Inhibition of HCT-15 human colon tumor cell proliferation. Format: functional, cell-based. Put shortly: (§1)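 Tumor cells harvested with trypsin-EDTA, trypan-blue-excluding cells counted, plated and left overnight at 37 °C; drug diluted in culture medium and added for 72 h (three days). Medium then removed, plates frozen at -80 °C ≥30 min, thawed, and CyQUANT-GR in lysis buffer added for 3-5 min at room temperature.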

Experiment [3] deals with MCF7. Nature of the experiment: Inhibition of MCF-7 human breast tumor cell proliferation. It is filed as functional, cell-based. The procedure, abridged: as §1
Experiment [4] deals with PC-3. Nature of the experiment: Inhibition of PC-3 human prostate tumor cell proliferation. It is filed as functional, cell-based. The procedure, abridged: as §1
Experiment [5] relates to A549. Nature of the experiment: Inhibition of A549 human lung tumor cell proliferation. Format: functional, cell-based. Put shortly:
as §1

For experiment [6], the target named is Cyclin-dependent kinase 2/cyclin E (Homo sapiens, UniProt P24941). Kind of experiment: Inhibition of cyclic dependent kinase 2 (CDK2)/cyclin E. Format: protein-complex assay.
Experiment [7] deals with HT-29. Kind of experiment: Inhibition of HT-29 human colon tumor cell proliferation. Format: functional, cell-based. Put shortly: as §1
Experiment [8] deals with MDA-MB-231. Kind of experiment: Inhibition of MDA-MB-231 human breast tumor cell proliferation. It is filed as functional, cell-based. The procedure, abridged:
as §1

Experiment [9] deals with Cyclin-dependent kinase 4/cyclin D1 (Homo sapiens, UniProt P11802). Nature of the experiment: Inhibition of cyclic dependent kinase 4 (CDK4)/cyclin D1. It is filed as protein-complex assay. Put shortly:
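Human CDK4 and cyclin D1 coexpressed in Sf9 cells (baculovirus, MOI 0.1 each, 72 h); 0.1 ng enzyme from clarified lysate. Substrate GST-Rb (0.5 µg) on glutathione-Sepharose beads. ATP 10 µM plus [γ33P]ATP; 30 min at 30 °C. Filtration, TNEN washes, scintillation counting; IC50 from increasing drug concentrations.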

Experiment [10] deals with DU-145. Kind of experiment: Inhibition of DU-145 human prostate tumor cell proliferation. Format: functional, cell-based. The procedure, abridged:
as §1

In experiment [11] the test system is DMS-114. Kind of experiment: Inhibition of DMS114 human lung tumor cell proliferation. Format: functional, cell-based. The procedure, abridged:
as §1

Chain of Cyclin-dependent kinase 4/cyclin D1 (P11802 whole entry): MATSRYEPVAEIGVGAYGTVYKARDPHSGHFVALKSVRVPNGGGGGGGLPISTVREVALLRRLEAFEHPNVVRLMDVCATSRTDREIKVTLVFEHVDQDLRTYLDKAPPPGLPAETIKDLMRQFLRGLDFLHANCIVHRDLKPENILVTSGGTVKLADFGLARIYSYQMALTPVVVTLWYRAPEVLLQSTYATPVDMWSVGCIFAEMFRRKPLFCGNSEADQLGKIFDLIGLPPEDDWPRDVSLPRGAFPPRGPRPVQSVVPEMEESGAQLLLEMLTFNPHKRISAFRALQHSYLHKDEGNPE
Chain of Cyclin-dependent kinase 4/cyclin D1 (P24385 whole entry, further chain): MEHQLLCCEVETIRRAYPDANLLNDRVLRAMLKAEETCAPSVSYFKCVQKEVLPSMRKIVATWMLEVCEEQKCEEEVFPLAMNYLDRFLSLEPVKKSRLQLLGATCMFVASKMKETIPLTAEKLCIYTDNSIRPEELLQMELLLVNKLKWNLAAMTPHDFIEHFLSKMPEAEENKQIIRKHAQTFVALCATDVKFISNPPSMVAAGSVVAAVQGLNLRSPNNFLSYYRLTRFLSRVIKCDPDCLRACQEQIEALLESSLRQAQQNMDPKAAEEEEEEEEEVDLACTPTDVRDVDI

As a reminder, the IC50 is the point on the concentration scale where inhibition reaches its midpoint. In turn, `N[C@H]1CC[C@H](Nc2nc(NCc3ccccc3)c3ncn(C4CCCC4)c3n2)CC1` gave a 50% inhibitory concentration (IC50) in experiment [1] of 52 nM.
For `C[C@H](Nc1nc(N[C@H]2CC[C@H](N)CC2)nc2c1ncn2C1CCCC1)c1ccccc1`, the 50% inhibitory concentration (IC50) in experiment [2] is 8.6 µM; in experiment [3] it was 3300 nM; in [4], 3900 nM; in experiment [5] it was 6100 nM; in [6], 720 nM; in [7], 5700 nM. The half-inhibitory concentration (IC50) in experiment [1] was 2000 nM; in experiment [8] it was 5200 nM; in experiment [9], 8800 nM; in experiment [10] it was 5600 nM; in experiment [11], 6600 nM.
In the case of `N[C@H]1CC[C@H](Nc2nc(NCC3CC3)c3ncn(C4CCCC4)c3n2)CC1`, the 50% inhibitory concentration (IC50) in experiment [2] is 3.3 µM; in [3], 1300 nM; in experiment [4], 600 nM; in experiment [5] it was 1600 nM; in experiment [6] it was 24 nM; in [7] it was 2000 nM. For the same compound, the IC50 in experiment [1] came to 70 nM; in experiment [8], 1700 nM; in [9] it was 780 nM; in experiment [10] it was 1300 nM; in experiment [11], 1400 nM.
As to `N[C@H]1CC[C@H](Nc2nc(NCc3cccc(I)c3)c3ncn(C4CCCC4)c3n2)CC1`, the IC50 amounted to 2.1 µM in [2]; 600 nM in experiment [3]; 1400 nM in [4]; 1000 nM in experiment [5]; 50 nM in [6]; 1200 nM in experiment [7]. The IC50 came out at 226 nM in experiment [1]; 1000 nM in experiment [8]; 2000 nM in experiment [9]; 1600 nM in experiment [10]; 1000 nM in experiment [11].
